{"source": "ChEMBL document CHEMBL1133704", "about": "“Synthesis, biodistribution, and primate imaging of fluorine-18 labeled 2beta-carbo-1'-fluoro-2-propoxy-3beta-(4-chlorophenyl)tr opanes. Ligands for the imaging of dopamine transporters by positron emission tomography” (J Med Chem, 2000)", "key": {"[1]": {"target": "Sodium-dependent serotonin transporter (Rattus norvegicus, UniProt P31652)", "sequence (P31652 whole entry)": "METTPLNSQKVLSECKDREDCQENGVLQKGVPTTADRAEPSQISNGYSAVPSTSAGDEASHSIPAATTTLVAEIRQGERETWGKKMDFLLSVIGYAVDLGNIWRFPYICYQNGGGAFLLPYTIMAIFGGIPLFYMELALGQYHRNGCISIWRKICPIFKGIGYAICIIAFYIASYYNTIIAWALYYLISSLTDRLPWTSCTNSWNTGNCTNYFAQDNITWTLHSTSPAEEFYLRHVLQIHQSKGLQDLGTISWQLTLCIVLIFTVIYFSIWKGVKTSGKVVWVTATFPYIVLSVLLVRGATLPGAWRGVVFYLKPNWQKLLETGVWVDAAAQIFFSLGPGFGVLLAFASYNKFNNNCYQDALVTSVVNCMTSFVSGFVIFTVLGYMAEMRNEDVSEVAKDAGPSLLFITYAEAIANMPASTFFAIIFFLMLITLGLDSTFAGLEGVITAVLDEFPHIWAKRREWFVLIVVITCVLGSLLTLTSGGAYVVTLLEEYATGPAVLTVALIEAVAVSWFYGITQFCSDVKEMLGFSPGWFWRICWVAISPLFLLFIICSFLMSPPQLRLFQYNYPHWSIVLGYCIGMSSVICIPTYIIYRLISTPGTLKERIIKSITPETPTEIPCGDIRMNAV", "assay": "Inhibition constant in rat serotonin transporter.", "method_in_brief": "(§1)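 Run by an outside screening program on membranes from rat striatum or cortex. Radioligand (2-12 nM) was incubated with 7-11 competitor concentrations. Radioligands: [N-methyl-³H]WIN 35,428 for DAT, [³H]citalopram for 5-HT transporter, [³H]desmethylimipramine for NE transporter. Ki values reported.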"}, "kidney": {"test_system": "kidney", "assay": "Ratio of inhibition of 5-HT to inhibition of dopamine (5-HT/DA) in murine kidney cells transfected with human serotonin transporter.", "format": "cell-based"}, "[2]": {"target": "Sodium-dependent serotonin transporter (Homo sapiens, UniProt P31645)", "sequence (P31645 whole entry)": "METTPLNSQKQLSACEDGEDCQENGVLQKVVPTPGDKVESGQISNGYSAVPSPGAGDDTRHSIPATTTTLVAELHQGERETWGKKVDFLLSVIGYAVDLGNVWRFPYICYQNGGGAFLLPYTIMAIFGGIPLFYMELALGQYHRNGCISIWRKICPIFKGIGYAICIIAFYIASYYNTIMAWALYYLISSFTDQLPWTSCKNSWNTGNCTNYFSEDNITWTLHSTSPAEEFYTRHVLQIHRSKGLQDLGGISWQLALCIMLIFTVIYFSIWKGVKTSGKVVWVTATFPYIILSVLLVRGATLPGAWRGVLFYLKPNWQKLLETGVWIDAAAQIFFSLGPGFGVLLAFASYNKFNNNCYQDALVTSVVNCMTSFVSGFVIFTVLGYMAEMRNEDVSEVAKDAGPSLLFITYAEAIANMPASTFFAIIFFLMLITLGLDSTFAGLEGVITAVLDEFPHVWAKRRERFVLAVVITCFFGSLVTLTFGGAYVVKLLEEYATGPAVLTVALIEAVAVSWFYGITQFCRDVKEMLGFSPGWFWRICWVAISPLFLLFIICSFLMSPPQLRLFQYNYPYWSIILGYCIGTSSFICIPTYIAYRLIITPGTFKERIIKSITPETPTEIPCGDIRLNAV", "assay": "Inhibition constant against [3H]citalopram in murine kidney cells transfected with human serotonin transporter.", "format": "cell-based", "method_in_brief": "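Membranes from a kidney cell line stably expressing human SERT. Buffer: 50 mM Tris, 120 mM NaCl, 5 mM KCl, pH 7.9. Radioligand: [³H]citalopram at 0.5 nM final. Incubated 1 h at 22 °C with competitor at nine concentrations (10^-13 to 10^-6 M, triplicate). Filtration, then scintillation counting. Ki taken from competition curves.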"}, "[3]": {"target": "Sodium-dependent dopamine transporter (Rattus norvegicus, UniProt P23977)", "sequence (P23977 whole entry)": "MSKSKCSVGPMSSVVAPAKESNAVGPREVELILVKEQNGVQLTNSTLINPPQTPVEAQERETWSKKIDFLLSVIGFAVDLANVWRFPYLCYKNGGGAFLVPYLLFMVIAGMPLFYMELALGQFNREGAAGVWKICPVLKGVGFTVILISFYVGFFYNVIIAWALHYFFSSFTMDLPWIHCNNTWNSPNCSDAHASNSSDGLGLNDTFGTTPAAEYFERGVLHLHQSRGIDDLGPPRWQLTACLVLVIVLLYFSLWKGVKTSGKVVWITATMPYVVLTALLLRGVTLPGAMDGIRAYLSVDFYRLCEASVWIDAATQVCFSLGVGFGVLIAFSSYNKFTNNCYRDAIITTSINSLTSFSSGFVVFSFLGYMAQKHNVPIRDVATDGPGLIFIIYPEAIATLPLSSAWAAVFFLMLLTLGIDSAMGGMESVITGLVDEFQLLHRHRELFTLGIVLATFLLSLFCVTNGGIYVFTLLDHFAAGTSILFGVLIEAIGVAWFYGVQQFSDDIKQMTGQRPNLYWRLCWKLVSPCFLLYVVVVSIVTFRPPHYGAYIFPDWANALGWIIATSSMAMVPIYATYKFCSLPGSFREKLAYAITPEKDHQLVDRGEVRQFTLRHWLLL", "assay": "Inhibition constant in rat dopamine transporter.", "method_in_brief": "as §1"}, "[4]": {"assay": "Ratio of inhibition of 5-HT to inhibition of dopamine (5-HT/DA); ND means no data."}, "[5]": {"target": "Sodium-dependent dopamine transporter (Homo sapiens, UniProt Q01959)", "sequence (Q01959 whole entry)": "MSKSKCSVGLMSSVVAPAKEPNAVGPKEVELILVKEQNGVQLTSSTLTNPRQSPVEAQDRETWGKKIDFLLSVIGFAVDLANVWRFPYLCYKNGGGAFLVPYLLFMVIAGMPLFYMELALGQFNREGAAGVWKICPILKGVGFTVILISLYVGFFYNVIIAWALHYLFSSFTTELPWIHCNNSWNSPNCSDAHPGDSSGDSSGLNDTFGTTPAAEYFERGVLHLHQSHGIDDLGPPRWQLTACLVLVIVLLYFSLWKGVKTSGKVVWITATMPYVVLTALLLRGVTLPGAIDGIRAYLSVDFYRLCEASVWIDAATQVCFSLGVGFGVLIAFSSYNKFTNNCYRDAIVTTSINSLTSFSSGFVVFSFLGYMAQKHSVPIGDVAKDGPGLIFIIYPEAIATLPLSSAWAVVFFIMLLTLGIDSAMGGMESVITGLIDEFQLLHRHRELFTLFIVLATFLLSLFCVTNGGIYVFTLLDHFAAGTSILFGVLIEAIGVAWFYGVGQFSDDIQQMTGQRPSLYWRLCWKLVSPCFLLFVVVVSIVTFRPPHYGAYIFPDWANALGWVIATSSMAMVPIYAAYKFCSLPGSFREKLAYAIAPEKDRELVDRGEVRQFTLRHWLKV", "assay": "Inhibition constant against [N-methyl-3H]WIN-35428 in murine kidney cells transfected with human dopamine transporter.", "format": "cell-based", "method_in_brief": "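Membranes from a kidney cell line stably expressing human DAT. Buffer: 0.03 M phosphate, pH 7.4, with 0.32 M sucrose. Radioligand: [³H]WIN 35,428 at 2.0 nM final. Incubated 2 h at 4 °C with competitor at nine concentrations (10^-13 to 10^-6 M, triplicate). GF/B filtration, then scintillation counting. Ki taken from competition curves.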"}, "[6]": {"target": "Norepinephrine transporter (Rattus norvegicus, UniProt Q9WTR4)", "sequence (Q9WTR4 whole entry)": "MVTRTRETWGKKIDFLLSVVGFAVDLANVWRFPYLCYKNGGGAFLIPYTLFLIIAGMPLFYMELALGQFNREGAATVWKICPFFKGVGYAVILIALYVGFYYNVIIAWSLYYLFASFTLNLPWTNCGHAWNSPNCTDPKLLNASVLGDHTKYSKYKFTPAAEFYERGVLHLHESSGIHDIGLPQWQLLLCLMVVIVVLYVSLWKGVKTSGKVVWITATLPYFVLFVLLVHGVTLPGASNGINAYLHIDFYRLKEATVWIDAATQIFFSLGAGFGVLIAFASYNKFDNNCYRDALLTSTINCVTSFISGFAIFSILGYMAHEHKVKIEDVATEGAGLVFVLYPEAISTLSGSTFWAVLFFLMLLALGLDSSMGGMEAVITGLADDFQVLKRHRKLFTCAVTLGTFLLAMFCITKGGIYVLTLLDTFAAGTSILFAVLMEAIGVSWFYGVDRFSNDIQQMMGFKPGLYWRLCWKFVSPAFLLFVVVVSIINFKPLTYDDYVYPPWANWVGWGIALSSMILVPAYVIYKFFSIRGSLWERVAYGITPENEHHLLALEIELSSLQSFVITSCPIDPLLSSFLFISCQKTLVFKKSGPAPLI", "assay": "Inhibition constant in rat Norepinephrine transporter", "method_in_brief": "as §1"}, "Rattus norvegicus [7]": {"test_system": "Rattus norvegicus", "assay": "Distribution of Radioactivity (percent injected dose per gram of tissue)in Rat striatum after 30 min of iv administration; value ranges from 3.57-6.08", "format": "ADME, organism-based", "conditions": "in vivo, 0.5 h", "method_in_brief": "(§2)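 Male Sprague-Dawley rats (225-300 g) under ketamine received a tail-vein dose of 50 µCi of [18F]-labeled tropane in 0.2 mL 13% EtOH/0.9% NaCl. At 5, 30, 60 or 120 min, cortex, striatum and cerebellum were dissected into tared tubes, weighed and γ-counted. \"Rest of brain\" was also counted. %dose/g was calculated against the diluted injected dose. Values are mean and range for three or four rats.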"}, "Rattus norvegicus [8]": {"test_system": "Rattus norvegicus", "assay": "Distribution of Radioactivity (percent injected dose per gram of tissue) in Rat brain cortex after 120 min of iv administration; value ranges from 0.22-0.33", "format": "ADME, organism-based", "conditions": "in vivo, 2 h", "method_in_brief": "as §2"}, "[9]": {"assay": "Ratio of Distribution of Radioactivity (percent injected dose per gram of tissue) in striatum to cerebellum of brain after 30 min of iv administration; value ranges from 3.83-4.94", "format": "ADME, organism-based", "conditions": "in vivo, 0.5 h"}, "Rattus norvegicus [10]": {"test_system": "Rattus norvegicus", "assay": "Distribution of Radioactivity (percent injected dose per gram of tissue) in Rat striatum after 120 min of iv administration; value ranges from 1.07-1.22", "format": "ADME, organism-based", "conditions": "in vivo, 2 h", "method_in_brief": "as §2"}, "Rattus norvegicus [11]": {"test_system": "Rattus norvegicus", "assay": "Distribution of Radioactivity (percent injected dose per gram of tissue) in Rat brain cortex after 30 min of iv administration; value ranges from 2.47-3.09", "format": "ADME, organism-based", "conditions": "in vivo, 0.5 h", "method_in_brief": "as §2"}, "Rattus norvegicus [12]": {"test_system": "Rattus norvegicus", "assay": "Distribution of Radioactivity (percent injected dose per gram of tissue) in Rat brain cerebellum after 60 min of iv administration; value ranges from 0.32-0.48", "format": "ADME, organism-based", "conditions": "in vivo, 1 h", "method_in_brief": "as §2"}, "Rattus norvegicus [13]": {"test_system": "Rattus norvegicus", "assay": "Distribution of Radioactivity (percent injected dose per gram of tissue) in Rat striatum 5 min of iv administration; value ranges from 3.44-4.80.", "format": "ADME, organism-based", "conditions": "in vivo", "method_in_brief": "as §2"}, "Rattus norvegicus [14]": {"test_system": "Rattus norvegicus", "assay": "Distribution of Radioactivity (percent injected dose per gram of tissue) in rest rat of brain after 30 min of iv administration; value ranges from 0.85-1.21", "format": "ADME, organism-based", "conditions": "in vivo, 0.5 h", "method_in_brief": "as §2"}, "Rattus norvegicus [15]": {"test_system": "Rattus norvegicus", "assay": "Distribution of Radioactivity (percent injected dose per gram of tissue) in rest rat of brain after 60 min of iv administration; value ranges from 0.36-0.52", "format": "ADME, organism-based", "conditions": "in vivo, 1 h", "method_in_brief": "as §2"}, "[16]": {"assay": "Ratio of Distribution of Radioactivity (percent injected dose per gram of tissue) in striatum to cortex of brain after 30 min of iv administration; value ranges from 1.67-2.85", "format": "ADME, organism-based", "conditions": "in vivo, 0.5 h"}, "[17]": {"assay": "Ratio of Distribution of Radioactivity (percent injected dose per gram of tissue) in striatum to cerebellum of brain after 120 min of iv administration; value ranges from 4.64-6.14", "format": "ADME, organism-based", "conditions": "in vivo, 2 h"}, "Rattus norvegicus [18]": {"test_system": "Rattus norvegicus", "assay": "Distribution of Radioactivity (percent injected dose per gram of tissue) in Rat brain cerebellum after 5 min of iv administration; value ranges from 1.26-1.62", "format": "ADME, organism-based", "conditions": "in vivo", "method_in_brief": "as §2"}, "Rattus norvegicus [19]": {"test_system": "Rattus norvegicus", "assay": "Distribution of Radioactivity (percent injected dose per gram of tissue) in Rat brain cortex after 60 min of iv administration; value ranges from 0.51-1.09", "format": "ADME, organism-based", "conditions": "in vivo, 1 h", "method_in_brief": "as §2"}, "Rattus norvegicus [20]": {"test_system": "Rattus norvegicus", "assay": "Distribution of Radioactivity (percent injected dose per gram of tissue) in Rat striatum after 60 min of iv administration; value ranges from 2.07-2.83", "format": "ADME, organism-based", "conditions": "in vivo, 1 h", "method_in_brief": "as §2"}, "Rattus norvegicus [21]": {"test_system": "Rattus norvegicus", "assay": "Distribution of Radioactivity (percent injected dose per gram of tissue) in Rat brain cortex after 5 min of iv administration; value ranges from 2.47-3.09", "format": "ADME, organism-based", "conditions": "in vivo", "method_in_brief": "as §2"}, "Rattus norvegicus [22]": {"test_system": "Rattus norvegicus", "assay": "Distribution of Radioactivity (percent injected dose per gram of tissue) in rest rat of brain after 5 min of iv administration; value ranges from 1.19-1.53", "format": "ADME, organism-based", "conditions": "in vivo", "method_in_brief": "as §2"}, "[23]": {"assay": "Ratio of Distribution of Radioactivity (percent injected dose per gram of tissue) in striatum to cortex of brain after 120 min of iv administration; value ranges from 2.61-3.24", "format": "ADME, organism-based", "conditions": "in vivo, 2 h"}, "Rattus norvegicus [24]": {"test_system": "Rattus norvegicus", "assay": "Distribution of Radioactivity (percent injected dose per gram of tissue) in Rat brain cerebellum after 120 min of iv administration; value ranges from 0.19-0.25", "format": "ADME, organism-based", "conditions": "in vivo, 2 h", "method_in_brief": "as §2"}, "[25]": {"assay": "Ratio of Distribution of Radioactivity (percent injected dose per gram of tissue) in striatum to cortex of brain after 5 min of iv administration; value ranges from 1.32-1.94", "format": "ADME, organism-based", "conditions": "in vivo"}, "[26]": {"assay": "Ratio of Distribution of Radioactivity (percent injected dose per gram of tissue) in striatum to cerebellum of brain after 5 min of iv administration; value ranges from 2.49-3.81", "format": "ADME, organism-based", "conditions": "in vivo"}, "Rattus norvegicus [27]": {"test_system": "Rattus norvegicus", "assay": "Distribution of Radioactivity (percent injected dose per gram of tissue) in Rat brain cerebellum after 30 min of iv administration; value ranges from 0.75-1.23", "format": "ADME, organism-based", "conditions": "in vivo, 0.5 h", "method_in_brief": "as §2"}, "Rattus norvegicus [28]": {"test_system": "Rattus norvegicus", "assay": "Distribution of Radioactivity (percent injected dose per gram of tissue) in rest rat of brain after 120 min of iv administration; value ranges from 0.22-0.33", "format": "ADME, organism-based", "conditions": "in vivo, 2 h", "method_in_brief": "as §2"}, "[29]": {"assay": "Ratio of Distribution of Radioactivity (percent injected dose per gram of tissue) in striatum to cortex of brain after 60 min of iv administration; value ranges from 2.59-4.06", "format": "ADME, organism-based", "conditions": "in vivo, 1 h"}, "[30]": {"assay": "Ratio of Distribution of Radioactivity (percent injected dose per gram of tissue) in striatum to cerebellum of brain after 60 min of iv administration; value ranges from 4.43-6.93", "format": "ADME, organism-based", "conditions": "in vivo, 1 h"}}, "data": [{"molecule": "C[C@@H](CF)OC(=O)C1C(c2ccc(Cl)cc2)CC2CCC1N2C", "note": "(stereo partly drawn)", "values": [{"measurement": "Ki", "setting": "[1]", "result": 137, "unit": "nM"}, {"measurement": "Ratio", "setting": "kidney", "result": 127}, {"measurement": "Ki", "setting": "[2]", "result": 85, "unit": "nM"}, {"measurement": "Ki", "setting": "[3]", "result": 6.06, "unit": "nM"}, {"measurement": "Ratio", "setting": "[4]", "result": 23}, {"measurement": "Ki", "setting": "[5]", "result": 0.67, "unit": "nM"}, {"measurement": "Ki", "setting": "[6]", "result": 690, "unit": "nM"}]}, {"molecule": "C[C@H](CF)OC(=O)C1C(c2ccc(Cl)cc2)CC2CCC1N2C", "note": "(stereo partly drawn)", "values": [{"measurement": "Biodistribution", "setting": "Rattus norvegicus [7]", "result": 4.5, "unit": "%"}, {"measurement": "Biodistribution", "setting": "Rattus norvegicus [8]", "result": 0.4, "unit": "%"}, {"measurement": "S/Cereb Ratio", "setting": "[9]", "result": 4.55}, {"measurement": "Biodistribution", "setting": "Rattus norvegicus [10]", "result": 1.2, "unit": "%"}, {"measurement": "Biodistribution", "setting": "Rattus norvegicus [11]", "result": 2.04, "unit": "%"}, {"measurement": "Biodistribution", "setting": "Rattus norvegicus [12]", "result": 0.38, "unit": "%"}, {"measurement": "Biodistribution", "setting": "Rattus norvegicus [13]", "result": 3.97, "unit": "%"}, {"measurement": "Biodistribution", "setting": "Rattus norvegicus [14]", "result": 1.03, "unit": "%"}, {"measurement": "Biodistribution", "setting": "Rattus norvegicus [15]", "result": 0.45, "unit": "%"}, {"measurement": "S/CX Ratio", "setting": "[16]", "result": 2.21}, {"measurement": "Ki", "setting": "[1]", "result": 133, "unit": "nM"}, {"measurement": "S/Cereb Ratio", "setting": "[17]", "result": 5.45}, {"measurement": "Biodistribution", "setting": "Rattus norvegicus [18]", "result": 1.42, "unit": "%"}, {"measurement": "Biodistribution", "setting": "Rattus norvegicus [19]", "result": 0.77, "unit": "%"}, {"measurement": "Ratio", "setting": "kidney", "result": 20}, {"measurement": "Ki", "setting": "[2]", "result": 64, "unit": "nM"}, {"measurement": "Ki", "setting": "[3]", "result": 14.7, "unit": "nM"}, {"measurement": "Biodistribution", "setting": "Rattus norvegicus [20]", "result": 2.28, "unit": "%"}, {"measurement": "Ratio", "setting": "[4]", "result": 9}, {"measurement": "Biodistribution", "setting": "Rattus norvegicus [21]", "result": 2.76, "unit": "%"}, {"measurement": "Biodistribution", "setting": "Rattus norvegicus [22]", "result": 1.36, "unit": "%"}, {"measurement": "S/CX Ratio", "setting": "[23]", "result": 3}, {"measurement": "Biodistribution", "setting": "Rattus norvegicus [24]", "result": 0.22, "unit": "%"}, {"measurement": "S/CX Ratio", "setting": "[25]", "result": 1.44}, {"measurement": "S/Cereb Ratio", "setting": "[26]", "result": 2.79}, {"measurement": "Biodistribution", "setting": "Rattus norvegicus [27]", "result": 0.99, "unit": "%"}, {"measurement": "Ki", "setting": "[5]", "result": 3.2, "unit": "nM"}, {"measurement": "Ki", "setting": "[6]", "result": 498, "unit": "nM"}, {"measurement": "Biodistribution", "setting": "Rattus norvegicus [28]", "result": 0.27, "unit": "%"}, {"measurement": "S/CX Ratio", "setting": "[29]", "result": 2.96}, {"measurement": "S/Cereb Ratio", "setting": "[30]", "result": 6}]}]}
